This is a sample that favours compounds with a hit; in the whole collection about 2.2% have one here.
SIAE primary – blocks human sialic acid acetylesterase; inhibition, % at 9.66 µM; 0.69% of 370,000 active; SIAE FP-Rh probe binding, fluorescence polarization; Q9HAT2;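 active = inhibition above a cutoff: mean of compounds within the control limits plus 3 SD of those, cut at about 17% in these data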;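 note: 0% = plate median of compound wells and 100% = probe without SIAE protein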
Target sequence (Q9HAT2 whole entry, looked up): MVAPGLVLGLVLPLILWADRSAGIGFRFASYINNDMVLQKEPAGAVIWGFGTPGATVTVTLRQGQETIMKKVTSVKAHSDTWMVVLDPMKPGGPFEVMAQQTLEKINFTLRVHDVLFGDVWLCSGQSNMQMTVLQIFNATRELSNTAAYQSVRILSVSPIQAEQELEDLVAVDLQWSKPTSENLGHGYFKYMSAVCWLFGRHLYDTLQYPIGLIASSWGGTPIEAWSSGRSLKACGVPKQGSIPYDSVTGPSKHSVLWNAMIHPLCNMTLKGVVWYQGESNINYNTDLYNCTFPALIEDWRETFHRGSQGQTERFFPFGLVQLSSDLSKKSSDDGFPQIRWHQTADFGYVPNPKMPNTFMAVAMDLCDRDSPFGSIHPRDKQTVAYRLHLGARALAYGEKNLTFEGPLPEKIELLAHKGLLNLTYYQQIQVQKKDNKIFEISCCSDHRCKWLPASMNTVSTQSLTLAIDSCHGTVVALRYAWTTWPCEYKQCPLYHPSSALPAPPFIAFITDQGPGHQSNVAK
LEDGF integ inh – blocks HIV-1 LEDGF/p75-dependent DNA integration; TR-FRET IN-LEDGF/p75 DNA integration, Eu/Cy5; inhibition, % at 3.7 µM; 0.64% of 370,000 active;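 active = inhibition above the screen-wide mean plus 3 SD, cut at about 13% in these data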;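 note: signal is the Cy5 over europium emission ratio at 671 and 618 nm; 0% = plate median of compound wells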
mABHD4 FP – ABHD4 (mouse) inhibition, primary FP screen | 0.54% of 370,000 active | AID 720543 | inhibition, % at 8.92 µM | purified mABHD4, FP-Rh probe fluorescence polarization;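 active = inhibition exceeding the mean over every tested compound plus 3 SD, cut at about 30% in these data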;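 note: 0% = plate median of compound wells and 100% = S159A mutant with DMSO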
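Assay system: mouse ABHD4 enzyme, wild type / Also added: fluorescent activity-based probe FP-Rh / Doses: single nominal dose of 8.92 µM, 0.89% DMSO final / Timing: 45 min compound pre-incubation plus 60 min probe step, 25 °C / Signal: FP readout, ex 525 nm / em 598 nm / Control set: S159A mutant/DMSO as 100%, compound-well median as 0%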
TCR-CD3 inh – blocks the human TCR-CD3 interaction | inhibition, % at 9.4 µM | AID 651800 | TAMRA-labeled TCR probe fluorescence, biochemical | 0.37% of 360,000 active; in the data active = inhibition above about 19%;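 note: recombinant mutant TCR 2C K166C tagged with TAMRA read by polarization; 0% = receptor in buffer alone and 100% = receptor with positive control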
TDP2 inh – blocks human TDP2 phosphodiesterase activity. recombinant TDP2, T5PNP hydrolysis, p-nitrophenol absorbance 415 nm. inhibition, % at 12.8 µM. 0.34% of 370,000 active. AID 720702;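 active = inhibition above the mean of all tested compounds plus 3 SD, set per campaign, cut at about 25% in these data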;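 note: 0% = DMSO with enzyme and 100% = buffer with substrate but no TDP2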
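Assay system: Recombinant human TDP2 | Quantity: 120 nM TDP2 per well | Incubation: 2 h at 37 °C | Signal: Epi absorbance | Evaluation: Percent inhibition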
HTRA1 inhibitor – blocks human HTRA1 serine peptidase. Q92743. 0.5% of 340,000 active. recombinant HTRA1, FP-rhodamine activity-based probe, fluorescence polarization. AID 504803. inhibition, % at 5.96 µM; in the data active = inhibition above about 36%;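 note: 0% = enzyme with DMSO and 100% = wells lacking enzyme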
mABHD4 conf – confirmation of mouse ABHD4 inhibitors. shares compounds with mABHD4 FP. 55% of 1,800 active. inhibition, % at 8.92 µM. purified mABHD4, FP-Rh probe fluorescence polarization;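 active = mean inhibition across replicates above the hit cutoff set in the primary screen, cut at about 30% in these data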;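 note: 0% = wild-type ABHD4 with DMSO and 100% = catalytically dead S159A mutant with DMSO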
TDP2 confirm – confirmation of human TDP2 inhibitors. inhibition, % at 12.8 µM. AID 743263. 22% of 1,100 active. recombinant human TDP2, absorbance read-out. shares compounds with TDP2 inh; in the data active = inhibition above about 25%;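 note: 0% = vehicle with enzyme and 100% = no enzyme buffer only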
IN multimer up – HIV-1 integrase multimerization activation, counter-screen | AID 1053131 | 17% of 2,000 active | shares compounds with LEDGF integ inh | activation, % at 7.7 µM | TR-FRET HIV-1 integrase multimerization, biochemical; in the data active = activation above about 8.9%
TR-FRET interf – optically interferes with TR-FRET readout in LEDGF counter-screen | shares compounds with LEDGF integ inh | TR-FRET optical interference counterscreen, HIV-1 IN multimerization | inhibition, % at 7.7 µM | 2,000 tested, under 10 active | AID 1053135;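 active = inhibition above the mean over all tested compounds plus 3 SD, which no compound reached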;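 note: 0% = integrase with antibodies and DMSO and 100% = antibodies without integrase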
IN-LEDGF confirm – confirmation of HIV-1 LEDGF/p75-dependent integration inhibitors. inhibition, % at 3.7 µM. TR-FRET LEDGF/p75-dependent HIV-1 integration, biochemical. shares compounds with LEDGF integ inh. 36% of 2,000 active; in the data active = inhibition above about 14%
SIAE inh conf – confirmation of human SIAE inhibitors; shares compounds with SIAE primary; inhibition, % at 9.66 µM; SIAE FP-Rh activity-based probe, fluorescence polarization; 13% of 2,300 active;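 active = mean inhibition of the replicates above the hit cutoff set in the primary screen, cut at about 17% in these data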;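 note: 0% = SIAE with DMSO and probe and 100% = probe without SIAE; inhibitors lower polarization as more probe stays unbound to SIAE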
The depositor's hits bear a star; x = no result shown.

SMILES	SIAE primary	LEDGF integ inh	mABHD4 FP	TCR-CD3 inh	TDP2 inh	HTRA1 inhibitor	TDP2 confirm	others
O=c1nc(/C=C/c2ccc(Cl)cc2Cl)cc(C(F)(F)F)[nH]1	-9.0	2.3	-29.6	5.8	29.0*	-19.1	17.8
O=c1[nH]c(=O)n(-c2cccc(F)c2)c(O)c1/C=C1\C=Nc2ccccc21	-92.9	5.2	-1.9	-1.1	32.5*	6.9	13.7
CCC(=Nc1ccccc1N)c1c(O)[nH]c(=O)[nH]c1=O	-4.4	1.4	-8.1	-0.4	25.2*	1.7	13.0
COc1cc(C(c2c(C)[nH]n(-c3ccccc3)c2=O)c2c(C)[nH]n(-c3ccccc3)c2=O)cc(OC)c1OC	7.9	43.4*	4.3	3.2	89.5*	15.1	56.0*	IN multimer up=3.4;TR-FRET interf=-12.0;IN-LEDGF confirm=4.6
C[C@]12CC[C@H](O)CC1=CC(=O)C1C2CC[C@]2(C)C(=O)[C@H](O)CC12 (some centres undefined)	3.0	4.3	-9.9	-0.5	-3.3	5.1	x
CC(C)NC1(c2ccccc2)CCCCC1	-4.6	3.8	-3.1	-2.5	-7.5	x	x
CCCCn1c(NS(=O)(=O)c2ccc(C)cc2)c(C(=O)OCC)c2nc3ccccc3nc21	2.6	32.5*	15.3	5.9	71.2*	-48.8	36.2*	IN multimer up=1.1;TR-FRET interf=-3.9;IN-LEDGF confirm=10.5
COC(=O)C(O)(c1c(C)[nH]n(-c2ccccc2)c1=O)C(F)(F)F (centres undefined)	1.3	25.8*	7.4	-8.2	26.7*	11.0	44.5*	IN multimer up=1.1;TR-FRET interf=-3.8;IN-LEDGF confirm=11.8
c1ccc2c(c1)[IH]c1ccccc1-2	-5.2	-2.7	2.1	5.5	-0.5	-1.2	x
CC(C)N1CCOC(c2ccc(O)c(O)c2)C1 (centres undefined)	10.5	-9.4	-1.6	-4.5	-7.3	x	x
COc1cc2c(cc1OC)-c1c3c(cc4c1[C@@H](C2)N(C)CC4)OCO3	6.2	15.9*	9.9	3.2	56.2*	9.9	52.1*	IN multimer up=4.8;TR-FRET interf=-16.6;IN-LEDGF confirm=7.8
O=C(N/N=C/c1c(O)n(Cc2ccccc2)c(=O)[nH]c1=O)c1ccccc1O	28.1*	-3.7	60.8*	74.0*	-3.9	34.8	x	mABHD4 conf=38.3*;SIAE inh conf=5.5
COc1ccc(OCC#CCN2CCNCC2)cc1	1.4	2.5	12.7	-1.3	31.3*	10.4	2.5
CCCCn1c(NC(=O)c2ccco2)c(C(=O)OCC)c2nc3ccccc3nc21	-4.5	30.5*	-15.7	-4.6	79.3*	-7.3	76.5*	IN multimer up=-1.5;TR-FRET interf=5.5;IN-LEDGF confirm=61.6*
CCCNC(=O)c1c(N)n(CC2CCCO2)c2nc3ccccc3nc12 (centres undefined)	3.4	4.5	4.8	8.8	16.0	-0.8	x
O=C(CN1CCOCC1)c1cccc2ccccc12	4.0	1.9	9.7	2.3	25.3*	-6.3	16.2
O=C(O)c1ccc(-n2c(O)c(/C=C3\C=Nc4ccccc43)c(=O)[nH]c2=O)cc1	-7.8	1.5	-0.2	6.5	18.1	-3.6	x
O=C(Nc1ccc(C(=O)O)cc1)Oc1ccc(N(CCCl)CCCl)cc1	11.2	1.4	0.8	-6.2	-10.1	x	x
CCC(=NCCc1ccccc1)c1c(O)[nH]c(=O)[nH]c1=O	-3.3	-0.4	3.7	-3.0	-0.6	3.3	x
NC(=O)Cn1cc(C=C2C(=O)NC(=O)NC2=O)c2ccccc21	-5.7	-1.6	2.0	-0.9	16.7	-1.4	x
CC(C)OCCCNC(=O)c1c(N)n(CC2CCCO2)c2nc3ccccc3nc12 (centres undefined)	0.2	28.6*	4.5	1.4	82.5*	22.4	6.6	IN multimer up=0.2;TR-FRET interf=-1.2;IN-LEDGF confirm=7.5
CCOC(=O)C1(c2ccccc2)CCN(CCc2ccc(NC(=O)CCC(=O)O)cc2)CC1	1.6	-2.4	4.2	7.9	-1.3	4.0	x
Nc1c(C(=O)NCCCc2ccccc2)c2nc3ccccc3nc2n1Cc1cccs1	3.8	25.6*	-9.5	-6.6	59.9*	-7.2	2.2	IN multimer up=-2.3;TR-FRET interf=8.1;IN-LEDGF confirm=-2.6
COc1cc2c(cc1OC)-c1c(OC)c(OC)cc3c1C(C2)N(C)CC3 (centres undefined)	3.4	19.6*	16.2	-8.1	51.9*	4.3	59.9*	IN multimer up=2.4;TR-FRET interf=-8.2;IN-LEDGF confirm=11.0
O=c1[nH]c(=O)n(Cc2ccccc2)c(O)c1/C=N/NCCO	-11.3	-1.2	0.2	-2.2	10.1	x	x
SMILES	SIAE primary	LEDGF integ inh	mABHD4 FP	TCR-CD3 inh	TDP2 inh	HTRA1 inhibitor	TDP2 confirm	others
CCCCn1c(N)c(C(=O)OCCOC)c2nc3ccccc3nc21	6.4	4.1	3.1	6.5	7.1	x	x
CCCCn1c(N)c(C(=O)OCC2CCCO2)c2nc3ccccc3nc21 (centres undefined)	x	x	x	x	x	-6.6	x
Cc1cccc2c1=NC(=O)/C(=C/c1c(O)[nH]c(=O)[nH]c1=O)C=2	6.7	0.6	8.0	-1.2	31.8*	-0.2	37.5*
CCn1cc(C=C2C(=O)NC(=O)NC2=O)c2ccccc21	-44.5	-1.0	-2.8	-5.1	27.5*	5.4	6.6
CCOC(=O)c1c(N)n(Cc2ccco2)c2nc3ccccc3nc12	-2.6	2.5	-1.6	5.3	4.3	-0.5	x
COC(=O)C1=C(c2ccc(F)cc2OCc2ccccc2)C[C@@H]2CC[C@H]1N2C(=O)N1CCCC1	1.0	1.2	-2.1	1.1	4.3	-15.0	x
COc1ccc(CC2c3cc(OC)c(OC)cc3CCN2C)cc1O (centres undefined)	1.8	2.0	4.0	1.2	0.0	1.6	x
CC12CC(=O)C3C(CCC4CC(=O)C=CC43C)C1CCC2=O (centres undefined)	6.0	2.5	7.8	-2.4	4.6	-0.6	x
COc1ccc2[nH]c(C)c(CCNCc3cccnc3)c2c1	22.1*	3.0	33.7*	-7.8	12.7	5.2	x	mABHD4 conf=2.6;SIAE inh conf=3.6
COCCCn1c(N)c(C(=O)NCCC(C)C)c2nc3ccccc3nc21	-2.7	7.9	1.6	1.3	40.8*	-13.0	0.5

From PubChem BioAssay
